Assay results taken from ChEMBL document CHEMBL1143977, “Disruption of Kv1.1 N-type inactivation by novel small molecule inhibitors (disinactivators)” (Bioorg Med Chem, 2008).
Calls of active or inactive are those of the source. No cut-off for these calls is given here.

Key:
[1] = target: T1, Voltage-gated potassium channel subfamily A member 1/beta-1 (Homo sapiens, UniProt Q09470+Q14722); experiment: Inhibition of Kv1.1/Kvbeta1 N terminal chimera channel inactivation expressed in xenopus oocytes at 50 uM by voltage clamp assay; type: cell-based; parameters: scale not given: the % may be the effect or the level left; settings: Oocyte
Summary of the method: (§1)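 Stage V–VI Xenopus oocytes injected with ~0.5–5 ng mRNA and kept 1–4 days in ND-96 (pH 7.6). Either Kv1.1 plus Kvβ1 RNA at 1:160, or a chimera (Kvβ1 residues 1–70 fused through a Ser to Kv1.1 N-terminus). Two-electrode clamp in perfused ND-96 with 3 M KCl electrodes. Held at −80 mV, stepped 200 ms to +50 mV. Disinactivation = 100·Iss/Ipeak, ≥3 experiments, mean ± SEM. EC50 from logistic fit.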

[2] = target: T2, A-type voltage-gated potassium channel KCND2 (Homo sapiens) (UniProt Q9NZV8); experiment: Inhibition of Kv4.2 channel inactivation expressed in xenopus oocytes at 30 uM by voltage clamp assay; type: cell-based; settings: Oocyte
T2 sequence (whole entry): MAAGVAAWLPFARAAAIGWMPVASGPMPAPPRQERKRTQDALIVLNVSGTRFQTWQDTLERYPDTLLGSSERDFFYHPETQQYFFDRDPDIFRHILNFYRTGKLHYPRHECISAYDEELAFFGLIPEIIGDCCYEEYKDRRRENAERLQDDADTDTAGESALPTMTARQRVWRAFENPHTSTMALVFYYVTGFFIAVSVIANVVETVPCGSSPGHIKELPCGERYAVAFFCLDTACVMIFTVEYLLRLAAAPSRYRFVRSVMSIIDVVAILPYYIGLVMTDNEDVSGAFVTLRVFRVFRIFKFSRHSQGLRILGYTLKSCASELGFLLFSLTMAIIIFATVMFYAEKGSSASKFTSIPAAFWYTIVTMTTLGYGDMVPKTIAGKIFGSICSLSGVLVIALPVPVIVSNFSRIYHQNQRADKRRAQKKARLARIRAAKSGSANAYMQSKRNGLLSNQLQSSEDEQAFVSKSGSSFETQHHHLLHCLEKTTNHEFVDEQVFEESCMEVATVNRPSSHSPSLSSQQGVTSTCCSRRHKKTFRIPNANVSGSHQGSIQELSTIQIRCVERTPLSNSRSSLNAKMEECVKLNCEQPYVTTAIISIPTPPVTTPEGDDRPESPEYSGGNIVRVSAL

[3] = target: T3, Potassium voltage-gated channel subfamily A member 1 (Homo sapiens, UniProt Q09470); experiment: Inhibition of Kvbeta-1-mediated inactivation of Kv1.1 channel expressed in xenopus oocytes at 50 uM by voltage clamp assay; type: cell-based; parameters: scale not given: the % may be the effect or the level left; settings: Oocyte; summary of the method: as §1
[4] = target: T4, Potassium voltage-gated channel subfamily A member 4 (Homo sapiens, UniProt P22459); experiment: Inhibition of Kv1.4 channel inactivation expressed in xenopus oocytes at 50 uM by voltage clamp assay; type: cell-based; parameters: scale not given: the % may be the effect or the level left; settings: Oocyte
Summary of the method: (§2)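 Kv1.4 expressed in stage V–VI Xenopus oocytes and recorded 1–4 days after injection. Two-electrode voltage clamp in perfused ND-96 (pH 7.6), held at −80 mV with 200 ms steps to +50 mV. Compound up to 50 µM, current followed 2–8 min after application. Disinactivation = 100·Iss/Ipeak, three experiments.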

[5] = target: T3, Potassium voltage-gated channel subfamily A member 1; experiment: Inhibition of Kvbeta-1-mediated inactivation of Kv1.1 channel expressed in xenopus oocytes at 150 uM by voltage clamp assay; type: cell-based; parameters: scale not given: the % may be the effect or the level left; settings: Oocyte
Mus musculus [6] = experiment: Anticonvulsant activity in ip dosed CF1 mouse assessed as inhibition of pentylenetetrazole-induced seizure; type: functional
Summary of the method: (§3)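 Male CF-1 mice, 20–25 g, free access to food and water. Compound in 2% Tween 80/1% methylcellulose/saline given ip 30 min before PTZ 85 mg/kg sc. Mice observed 30 min in individual chambers. Groups of eight scored for presence or absence of clonic seizure (forelimb and hindlimb paddling with loss of righting). ED50 in mg/kg, or number of mice seizing out of eight.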

Mus musculus [7] = experiment: Anticonvulsant activity in CF1 mouse assessed as inhibition of pentylenetetrazole-induced seizure at 100 mg/kg, ip; type: functional, organism-based; parameters: dose 100 mg/kg; summary of the method: as §3
[8] = target: T3, Potassium voltage-gated channel subfamily A member 1; experiment: Inhibition of Kv-beta-1 mediated inactivation of Kv1.1 channel assessed as intracellular calcium accumulation in Tsa201 cells at 50 uM by FLIPR assay
[9] = target: T3, Potassium voltage-gated channel subfamily A member 1; experiment: Inhibition of Kv-beta-1 mediated inactivation of Kv1.1 channel assessed as intracellular calcium accumulation in Tsa201 cells at 50 uM by FLIPR assay; type: cell-based
Summary of the method: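 Tsa201 cells plated at 50,000/well and used the following day. Loaded with 3 µM Fluo-4 AM in HBSS with 2.5 mM probenecid, 60 min at 37 °C, then washed into calcium-free HBSS. Baseline read 5 s, compound added at final 50 µM (A23187 reference at 10 µM), fluorescence followed 3 min. Signal normalized to background. BAPTA-AM 10 µM counter-check for autofluorescence.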

[10] = target: T1, Voltage-gated potassium channel subfamily A member 1/beta-1; experiment: Inhibition of Kv1.1/Kvbeta1 N terminal chimera channel inactivation expressed in xenopus oocytes by voltage clamp assay; type: cell-based, Oocyte; summary of the method: as §1
[11] = target: T3, Potassium voltage-gated channel subfamily A member 1; experiment: Inhibition of Kvbeta-1-mediated inactivation of Kv1.1 channel expressed in xenopus oocytes by voltage clamp assay; type: cell-based, Oocyte; summary of the method: as §1
[12] = target: T4, Potassium voltage-gated channel subfamily A member 4; experiment: Inhibition of Kv1.4 channel inactivation expressed in xenopus oocytes by voltage clamp assay; type: cell-based, Oocyte; summary of the method: as §2
[13] = target: T3, Potassium voltage-gated channel subfamily A member 1; experiment: Inhibition of Kvbeta-1-mediated inactivation of Kv1.1 channel expressed in xenopus oocytes at 200 uM by voltage clamp assay; type: cell-based; parameters: scale not given: the % may be the effect or the level left; settings: Oocyte

T4 sequence (P22459 whole entry, the tested form may be a part): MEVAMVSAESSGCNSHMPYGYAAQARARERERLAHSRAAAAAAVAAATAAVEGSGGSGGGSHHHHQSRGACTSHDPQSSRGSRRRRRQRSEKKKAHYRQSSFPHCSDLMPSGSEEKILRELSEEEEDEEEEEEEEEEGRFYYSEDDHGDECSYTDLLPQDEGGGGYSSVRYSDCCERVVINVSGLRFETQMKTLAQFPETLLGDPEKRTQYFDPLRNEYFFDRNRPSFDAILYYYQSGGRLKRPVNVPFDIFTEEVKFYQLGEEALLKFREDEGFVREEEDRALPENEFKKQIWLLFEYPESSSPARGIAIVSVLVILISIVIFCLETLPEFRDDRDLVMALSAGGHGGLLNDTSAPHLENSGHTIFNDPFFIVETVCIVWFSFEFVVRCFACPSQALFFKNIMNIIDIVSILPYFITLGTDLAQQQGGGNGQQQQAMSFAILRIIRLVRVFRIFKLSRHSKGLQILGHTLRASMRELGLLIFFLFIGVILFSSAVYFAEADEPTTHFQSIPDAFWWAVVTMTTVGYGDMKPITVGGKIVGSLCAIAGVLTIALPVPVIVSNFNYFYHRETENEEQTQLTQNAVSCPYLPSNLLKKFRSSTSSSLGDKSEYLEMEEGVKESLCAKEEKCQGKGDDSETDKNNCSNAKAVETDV
T3 sequence (Q09470 whole entry): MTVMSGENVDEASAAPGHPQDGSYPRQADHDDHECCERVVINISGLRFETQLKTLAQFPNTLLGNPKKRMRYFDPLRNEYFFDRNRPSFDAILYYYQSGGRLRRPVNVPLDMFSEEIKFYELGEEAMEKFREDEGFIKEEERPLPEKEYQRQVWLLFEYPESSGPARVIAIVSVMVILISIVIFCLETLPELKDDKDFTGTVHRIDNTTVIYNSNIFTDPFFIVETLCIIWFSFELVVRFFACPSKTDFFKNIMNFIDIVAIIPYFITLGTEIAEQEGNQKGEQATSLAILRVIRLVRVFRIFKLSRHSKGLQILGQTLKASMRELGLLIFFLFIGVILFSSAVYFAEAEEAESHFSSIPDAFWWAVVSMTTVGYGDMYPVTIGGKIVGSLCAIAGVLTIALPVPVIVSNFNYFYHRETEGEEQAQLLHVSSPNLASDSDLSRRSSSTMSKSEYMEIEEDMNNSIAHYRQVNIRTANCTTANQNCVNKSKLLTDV
T1 sequence (Q09470 whole entry, the tested form may be a part): as the sequence (Q09470 whole entry) above
T1 sequence (Q14722 whole entry, the tested form may be a part): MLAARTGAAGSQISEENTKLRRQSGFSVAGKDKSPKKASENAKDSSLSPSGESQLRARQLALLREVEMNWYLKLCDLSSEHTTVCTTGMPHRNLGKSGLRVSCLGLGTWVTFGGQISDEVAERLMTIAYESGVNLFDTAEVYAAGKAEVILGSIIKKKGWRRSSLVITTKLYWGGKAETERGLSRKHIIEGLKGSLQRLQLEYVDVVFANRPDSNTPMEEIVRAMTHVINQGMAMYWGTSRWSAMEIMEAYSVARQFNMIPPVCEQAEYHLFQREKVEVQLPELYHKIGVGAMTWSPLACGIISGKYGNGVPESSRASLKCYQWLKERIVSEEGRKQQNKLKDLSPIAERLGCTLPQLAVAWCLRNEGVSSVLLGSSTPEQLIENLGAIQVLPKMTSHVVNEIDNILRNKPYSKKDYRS

Structure (SMILES) | Activity [2] | Activity [3] [%] | ED50 (Mus musculus [6]) [mg/kg] | also measured
CC1(C)CC(=O)C(C(=O)Nc2ccc(Cl)cc2C(F)(F)F)C(=O)C1 | inactive | – | 66 | Activity [4]: 5%; Activity [5]: 45%
CC1(c2ccccc2)NC(=O)N(C(=O)/C=C/c2ccc(F)cc2)C1=O (stereo not drawn) | inactive | 52.5 | – | Activity [1]: 34%
O=C(Nc1ccc([N+](=O)[O-])cc1)C1C(=O)C2=C(CCCC2)C1=O | inactive | 96.3 | – | Activity (Mus musculus [7]): inactive; Activity [8]: Active; Activity [9]: Active
CC1(C)CC(=O)C(C(=O)Nc2cccc(C(F)(F)F)c2)C(=O)C1 | inactive | 18.5 | 32 | Activity [13]: 40%

Continued, in another order:

Activity [2] | Activity [3] [%] | Structure (SMILES) | ED50 (Mus musculus [6]) [mg/kg] | also measured
inactive | 18.8 | C[C@@]1(c2ccccc2)NC(=O)N(C(=O)C2=Cc3cc(Cl)ccc3OC2)C1=O | – | Activity [1]: 37%
inactive | – | CC1(C)OCC(Br)([N+](=O)[O-])CO1 | 139 | EC50 [10]: 16.7 µM; EC50 [11]: 4.3 µM; EC50 [12]: 2.3 µM
inactive | – | O=[N+]([O-])C1(Br)COC(c2ccccc2)OC1 (stereo not drawn) | – | EC50 [10]: 8.9 µM; EC50 [11]: 7.1 µM; EC50 [12]: 1.3 µM
